Source: ChEMBL document CHEMBL3860039, “Structure-Activity Relationship and Signaling of New Chimeric CXCR4 Agonists” (J Med Chem, 2016)

How the values were obtained:
Format in all cases: cell-based
[1] = target: T1, C-X-C chemokine receptor type 4 (Homo sapiens, UniProt P61073); test: Agonist activity at HA-tagged human CXCR4 receptor expressed in HEK293 cells co-transfected with Galphai1-91-RlucII, Gbeta1, and GFP10-G-gamma1 incubated for 7 mins by Galpha1 protein activation-based BRET assay
Procedure, shortened: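 HEK293 cells (3 × 10^6 per 100 mm dish) co-transfected via polyethylenimine with HA-hCXCR4 plus Gαi1-91-RlucII, Gβ1, GFP10-Gγ1; replated at 24 h, 100 000 cells/well. At 48 h, washed in HBSS/0.1% BSA, exposed to ligand 10−12 to 10−5 M for 7 min, then coelenterazine-400A 5 μM final; BRET2 515/400 nm ratio. EC50 (Gαi dissociation) and Emax from three experiments in triplicate.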

[2] = target: T1, C-X-C chemokine receptor type 4; test: Agonist activity at CXCR4 in human REH cells assessed as optimal concentration causing maximum induction of chemotaxis incubated for 3 hrs by transwell migration assay
Procedure, shortened: (§1)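 REH acute lymphoblastic B-cell leukaemia cells washed in RPMI; 100 000 cells in RPMI + 0.2% BSA seeded on top of 5 μm pore polycarbonate transwell, peptide dilutions in same medium in bottom chamber; 3 h, 37 °C, 5% CO2. Migrated cells in lower chamber counted by automated counter, expressed as % of seeded cells; peak = concentration giving maximal migration. Three experiments in triplicate.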

[3] = target: T1, C-X-C chemokine receptor type 4; test: Agonist activity at CXCR4 in human REH cells assessed as induction of chemotaxis incubated for 3 hrs by transwell migration assay; procedure, shortened: as §1
[4] = target: T1, C-X-C chemokine receptor type 4; test: Displacement of [125I]-CXCL12 from HA-tagged human recombinant CXCR4 expressed in HEK293 cells incubated for 1 hr by gamma-radiation counting analysis

T1 sequence (P61073 whole entry): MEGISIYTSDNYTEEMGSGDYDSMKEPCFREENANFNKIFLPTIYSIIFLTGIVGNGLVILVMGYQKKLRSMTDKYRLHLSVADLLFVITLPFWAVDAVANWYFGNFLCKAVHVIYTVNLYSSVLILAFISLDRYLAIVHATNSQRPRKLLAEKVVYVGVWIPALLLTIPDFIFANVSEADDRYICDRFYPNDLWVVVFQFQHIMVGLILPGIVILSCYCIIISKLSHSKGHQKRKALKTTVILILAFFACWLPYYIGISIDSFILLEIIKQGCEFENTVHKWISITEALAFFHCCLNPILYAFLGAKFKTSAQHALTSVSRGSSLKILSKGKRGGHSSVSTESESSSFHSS

EC50 [1]	Emax [1]	Activity [2]	%max [3]	IC50 [4]	Compound
111 nM	21%	1000 nM	19%	137 nM	CC(C)C[C@H](NC(=O)[C@H](CO)NC(=O)[C@@H](NC(=O)[C@@H]1CCCN1C(=O)[C@@H](N)CCCCN)C(C)C)C(=O)N[C@@H](CO)C(=O)N[C@@H](Cc1ccc(O)cc1)C(=O)N[C@@H](CCCNC(=N)N)C(=O)N[C@@H](C)C(=O)N[C@@H](C)C(=O)NCCCC[C@H](NC(=O)[C@@H]1CSSC[C@H](NC(=O)[C@H](Cc2ccc3ccccc3c2)NC(=O)[C@H](CCCNC(=N)N)NC(=O)[C@@H](N)CCCNC(=N)N)C(=O)N[C@@H](Cc2ccc(O)cc2)C(=O)N[C@@H](CCCNC(=N)N)C(=O)N[C@@H](CCCCN)C(=O)N[C@H](CCCCN)C(=O)N2CCC[C@H]2C(=O)N[C@@H](Cc2ccc(O)cc2)C(=O)NC(CCCNC(=N)N)C(=O)N[C@@H](CCCNC(=N)N)C(=O)N1)C(=O)O (stereo not given in full)
81 nM	68%	10 nM	75%	48 nM	CC(C)C[C@H](NC(=O)[C@H](CO)NC(=O)[C@H](Cc1ccc2cc3ccccc3cc2c1)NC(=O)[C@@H]1CCCN1C(=O)[C@@H](N)CCCCN)C(=O)N[C@@H](CO)C(=O)N[C@@H](Cc1ccc(O)cc1)C(=O)N[C@@H](CCCNC(=N)N)C(=O)N[C@@H](CO)C(=O)N[C@@H](C)C(=O)NCCCC[C@H](NC(=O)[C@@H]1CSSC[C@H](NC(=O)[C@H](Cc2ccc3ccccc3c2)NC(=O)[C@H](CCCNC(=N)N)NC(=O)[C@@H](N)CCCNC(=N)N)C(=O)N[C@@H](Cc2ccc(O)cc2)C(=O)N[C@@H](CCCNC(=N)N)C(=O)N[C@@H](CCCCN)C(=O)N[C@H](CCCCN)C(=O)N2CCC[C@H]2C(=O)N[C@@H](Cc2ccc(O)cc2)C(=O)N[C@@H](CCCNC(=N)N)C(=O)N[C@@H](CCCNC(=N)N)C(=O)N1)C(=O)O
56 nM	81%	10 nM	50%	25 nM	CC(C)C[C@H](NC(=O)[C@H](C)NC(=O)[C@@H](NC(=O)[C@@H]1CCCN1C(=O)[C@@H](N)CCCCN)C(C)C)C(=O)N[C@@H](CO)C(=O)N[C@@H](Cc1ccc(O)cc1)C(=O)N[C@@H](CCCNC(=N)N)C(=O)N[C@@H](CO)C(=O)N[C@@H](C)C(=O)NCCCC[C@H](NC(=O)[C@@H]1CSSC[C@H](NC(=O)[C@H](Cc2ccc3ccccc3c2)NC(=O)[C@H](CCCNC(=N)N)NC(=O)[C@@H](N)CCCNC(=N)N)C(=O)N[C@@H](Cc2ccc(O)cc2)C(=O)N[C@@H](CCCNC(=N)N)C(=O)N[C@@H](CCCCN)C(=O)N[C@H](CCCCN)C(=O)N2CCC[C@H]2C(=O)N[C@@H](Cc2ccc(O)cc2)C(=O)N[C@@H](CCCNC(=N)N)C(=O)N[C@@H](CCCNC(=N)N)C(=O)N1)C(=O)O
40 nM	25%	10000 nM	16%	300 nM	CC(C)C[C@H](NC(=O)[C@H](CO)NC(=O)[C@@H](NC(=O)[C@@H]1CCCN1C(=O)[C@@H](N)CCCCN)C(C)C)C(=O)N[C@@H](CO)C(=O)N[C@@H](Cc1ccc(O)cc1)C(=O)N[C@@H](C)C(=O)N[C@@H](CO)C(=O)N[C@@H](C)C(=O)NCCCC[C@H](NC(=O)[C@@H]1CSSC[C@H](NC(=O)[C@H](Cc2ccc3ccccc3c2)NC(=O)[C@H](CCCNC(=N)N)NC(=O)[C@@H](N)CCCNC(=N)N)C(=O)N[C@@H](Cc2ccc(O)cc2)C(=O)N[C@@H](CCCNC(=N)N)C(=O)N[C@@H](CCCCN)C(=O)N[C@H](CCCCN)C(=O)N2CCC[C@H]2C(=O)N[C@@H](Cc2ccc(O)cc2)C(=O)N[C@@H](CCCNC(=N)N)C(=O)N[C@@H](CCCNC(=N)N)C(=O)N1)C(=O)O
152 nM	43%	10 nM	47%	64 nM	CC(C)C[C@H](NC(=O)[C@H](CO)NC(=O)[C@H](Cc1ccc2ccccc2c1)NC(=O)[C@@H]1CCCN1C(=O)[C@@H](N)CCCCN)C(=O)N[C@@H](CO)C(=O)N[C@@H](Cc1ccc(O)cc1)C(=O)N[C@@H](CCCNC(=N)N)C(=O)N[C@@H](CO)C(=O)N[C@@H](C)C(=O)NCCCC[C@H](NC(=O)[C@@H]1CSSC[C@H](NC(=O)[C@H](Cc2ccc3ccccc3c2)NC(=O)[C@H](CCCNC(=N)N)NC(=O)[C@@H](N)CCCNC(=N)N)C(=O)N[C@@H](Cc2ccc(O)cc2)C(=O)N[C@@H](CCCNC(=N)N)C(=O)N[C@@H](CCCCN)C(=O)N[C@H](CCCCN)C(=O)N2CCC[C@H]2C(=O)N[C@@H](Cc2ccc(O)cc2)C(=O)N[C@@H](CCCNC(=N)N)C(=O)N[C@@H](CCCNC(=N)N)C(=O)N1)C(=O)O
62 nM	73%	10 nM	48%	109 nM	CC(C)C[C@H](NC(=O)[C@H](CO)NC(=O)[C@@H](NC(=O)[C@@H]1CCCN1C(=O)[C@@H](N)CCCCN)C(C)C)C(=O)N[C@@H](CO)C(=O)N[C@@H](Cc1ccc([N+](=O)[O-])cc1)C(=O)N[C@@H](CCCNC(=N)N)C(=O)N[C@@H](CO)C(=O)N[C@@H](C)C(=O)NCCCC[C@H](NC(=O)[C@@H]1CSSC[C@H](NC(=O)[C@H](Cc2ccc3ccccc3c2)NC(=O)[C@H](CCCNC(=N)N)NC(=O)[C@@H](N)CCCNC(=N)N)C(=O)N[C@@H](Cc2ccc(O)cc2)C(=O)N[C@@H](CCCNC(=N)N)C(=O)N[C@@H](CCCCN)C(=O)N[C@H](CCCCN)C(=O)N2CCC[C@H]2C(=O)N[C@@H](Cc2ccc(O)cc2)C(=O)N[C@@H](CCCNC(=N)N)C(=O)N[C@@H](CCCNC(=N)N)C(=O)N1)C(=O)O
83 nM	60%	10 nM	43%	78 nM	CC(C)C[C@H](NC(=O)[C@H](CO)NC(=O)[C@@H](NC(=O)[C@@H]1CCCN1C(=O)[C@@H](N)CCCCN)C(C)C)C(=O)N[C@@H](CO)C(=O)N[C@@H](Cc1ccc(F)cc1)C(=O)N[C@@H](CCCNC(=N)N)C(=O)N[C@@H](CO)C(=O)N[C@@H](C)C(=O)NCCCC[C@H](NC(=O)[C@@H]1CSSC[C@H](NC(=O)[C@H](Cc2ccc3ccccc3c2)NC(=O)[C@H](CCCNC(=N)N)NC(=O)[C@@H](N)CCCNC(=N)N)C(=O)N[C@@H](Cc2ccc(O)cc2)C(=O)N[C@@H](CCCNC(=N)N)C(=O)N[C@@H](CCCCN)C(=O)N[C@H](CCCCN)C(=O)N2CCC[C@H]2C(=O)N[C@@H](Cc2ccc(O)cc2)C(=O)N[C@@H](CCCNC(=N)N)C(=O)N[C@@H](CCCNC(=N)N)C(=O)N1)C(=O)O
94 nM	59%	100 nM	51%	73 nM	CC(C)C[C@H](NC(=O)[C@H](CO)NC(=O)[C@@H](NC(=O)[C@@H]1CCCN1C(=O)[C@@H](N)CCCCN)C(C)C)C(=O)N[C@@H](CO)C(=O)N[C@@H](Cc1ccc(I)cc1)C(=O)N[C@@H](CCCNC(=N)N)C(=O)N[C@@H](CO)C(=O)N[C@@H](C)C(=O)NCCCC[C@H](NC(=O)[C@@H]1CSSC[C@H](NC(=O)[C@H](Cc2ccc3ccccc3c2)NC(=O)[C@H](CCCNC(=N)N)NC(=O)[C@@H](N)CCCNC(=N)N)C(=O)N[C@@H](Cc2ccc(O)cc2)C(=O)N[C@@H](CCCNC(=N)N)C(=O)N[C@@H](CCCCN)C(=O)N[C@H](CCCCN)C(=O)N2CCC[C@H]2C(=O)N[C@@H](Cc2ccc(O)cc2)C(=O)N[C@@H](CCCNC(=N)N)C(=O)N[C@@H](CCCNC(=N)N)C(=O)N1)C(=O)O
